In ChEMBL document CHEMBL4373711, “Development of 3,5-Dinitrophenyl-Containing 1,2,4-Triazoles and Their Trifluoromethyl Analogues as Highly Efficient Antitubercular Agents Inhibiting Decaprenylphosphoryl-β-d-ribofuranose 2'-Oxidase” (J Med Chem, 2019):
Values after ≈ are worked out from the molar mass of the structure shown. Active and inactive are the calls of the source. The calls are words filed in the database; no cut-off is given here.

Experiments:
[1] = tested on: Lichtheimia corymbifera; assay: Antifungal activity against Lichtheimia corymbifera CCM 8077 at highest concentration measured after 24 to 48 hrs by alamar blue dye based broth microdilution assay; format: functional, organism-based
[2] = tested on: Aspergillus flavus; assay: Antifungal activity against Aspergillus flavus CCM 8363 at highest concentration measured after 24 to 48 hrs by alamar blue dye based broth microdilution assay; format: functional, organism-based
[3] = tested on: Candida tropicalis; assay: Antifungal activity against Candida tropicalis ATCC 750 CCM 8264 at highest concentration measured after 24 to 48 hrs by alamar blue dye based broth microdilution assay; format: functional, organism-based
[4] = tested on: Pseudomonas aeruginosa; assay: Antibacterial activity against Pseudomonas aeruginosa ATCC 27853 CCM 3955 at highest concentration measured after 24 to 48 hrs by alamar blue dye based broth microdilution assay; format: functional, organism-based
[5] = tested on: Trichophyton interdigitale; assay: Antifungal activity against Trichophyton interdigitale ATCC 9533 CCM 8377 at highest concentration measured after 72 to 120 hrs by alamar blue dye based broth microdilution assay; format: functional
[6] = tested on: Mycobacterium tuberculosis; assay: Antimycobacterial activity against Mycobacterium tuberculosis H37Rv CNCTC My 331/88 after 21 days; format: functional; conditions: H37Rv CNCTC My 331/88, 504 h
How it was run: (§1)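 M. tuberculosis strains (H37Rv and clinical MDR/XDR isolates) tested by microdilution in Šula's semisynthetic medium. Compounds were dissolved in DMSO and tested at 32 to 0.03 µM in twofold steps. Inoculum was a 1.0 McFarland suspension diluted 10-3. Plates were incubated at 37 °C and read at 14 and 21 days.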

[7] = tested on: Mycobacterium kansasii; assay: Antimycobacterial activity against Mycobacterium kansasii 6509/96 after 7 days; format: functional; conditions: 6509/96, 168 h
How it was run: (§2)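 Microdilution in Šula's semisynthetic medium; compounds in DMSO at 32–0.03 µM. Inoculum from 1.0 McFarland suspension diluted 10-4. […] Isoniazid and rifampicin as reference drugs.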

[8] = tested on: Mycobacterium kansasii; assay: Antimycobacterial activity against Mycobacterium kansasii 6509/96 after 21 days; format: functional; conditions: 6509/96, 504 h; how it was run: as §2
[9] = tested on: Mycobacterium tuberculosis; assay: Antimycobacterial activity against Mycobacterium tuberculosis H37Rv CNCTC My 331/88 after 14 days; format: functional; conditions: H37Rv CNCTC My 331/88, 336 h; how it was run: as §1
[10] = tested on: Klebsiella pneumoniae; assay: Antibacterial activity against Klebsiella pneumoniae at highest concentration measured after 24 to 48 hrs by alamar blue dye based broth microdilution assay; format: functional, organism-based
[11] = tested on: Staphylococcus aureus; assay: Antibacterial activity against Staphylococcus aureus subsp. aureus ATCC 29213 CCM 4223 at highest concentration measured after 24 to 48 hrs by alamar blue dye based broth microdilution assay; format: functional, organism-based
[12] = tested on: Serratia marcescens; assay: Antibacterial activity against Serratia marcescens at highest concentration measured after 24 to 48 hrs by alamar blue dye based broth microdilution assay; format: functional, organism-based
[13] = tested on: Mycobacterium kansasii; assay: Antimycobacterial activity against Mycobacterium kansasii CNCTC My 235/80 after 21 days; format: functional; conditions: CNCTC My 235/80, 504 h; how it was run: as §2
[14] = tested on: A-431; assay: Cytotoxicity against human A431 cells assessed as reduction in cell viability after 48 hrs by CellTiter 96 aqueous one solution assay; format: cell-based; conditions: A-431, 48 h
[15] = tested on: Mycobacterium kansasii; assay: Antimycobacterial activity against Mycobacterium kansasii 6509/96 after 14 days; format: functional; conditions: 6509/96, 336 h; how it was run: as §2
[16] = tested on: Staphylococcus aureus; assay: Antibacterial activity against methicillin-resistant Staphylococcus aureus subsp. aureus ATCC 43300 CCM 4750 at highest concentration measured after 24 to 48 hrs by alamar blue dye based broth microdilution assay; format: functional, organism-based
[17] = tested on: Mycobacterium avium; assay: Antimycobacterial activity against Mycobacterium avium CNCTC My 330/88 after 21 days; format: functional; conditions: CNCTC My 330/88, 504 h
How it was run: (§3)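 M. avium was tested by microdilution in Šula's semisynthetic medium, with compounds dissolved in DMSO and serially diluted from 1000 down to 1. Inoculum was a 1.0 McFarland suspension diluted 10-5. Plates were incubated at 37 °C and read at 14 and 21 days. […] Isoniazid and rifampicin served as standards.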

[18] = tested on: Staphylococcus epidermidis; assay: Antibacterial activity against Staphylococcus epidermidis at highest concentration measured after 24 to 48 hrs by alamar blue dye based broth microdilution assay; format: functional, organism-based
[19] = tested on: Mycobacterium avium; assay: Antimycobacterial activity against Mycobacterium avium CNCTC My 330/88 after 14 days; format: functional; conditions: CNCTC My 330/88, 336 h; how it was run: as §3
[20] = tested on: Candida parapsilosis; assay: Antifungal activity against Candida parapsilosis ATCC 22019 CCM 8260 at highest concentration measured after 24 to 48 hrs by alamar blue dye based broth microdilution assay; format: functional, organism-based
[21] = tested on: Pichia kudriavzevii; assay: Antifungal activity against Candida krusei ATCC 6258 CCM8271 at highest concentration measured after 24 to 48 hrs by alamar blue dye based broth microdilution assay; format: functional, organism-based
[22] = tested on: HepG2; assay: Cytotoxicity against human HepG2 cells assessed as reduction in cell viability after 48 hrs by CellTiter 96 aqueous one solution assay; format: cell-based; conditions: HepG2, 48 h
[23] = tested on: Mycobacterium kansasii; assay: Antimycobacterial activity against Mycobacterium kansasii CNCTC My 235/80 after 14 days; format: functional; conditions: CNCTC My 235/80, 336 h; how it was run: as §2
[24] = tested on: Enterococcus faecalis; assay: Antibacterial activity against Enterococcus faecalis ATCC 29212 CCM 4224 at highest concentration measured after 24 to 48 hrs by alamar blue dye based broth microdilution assay; format: functional, organism-based
[25] = tested on: Aspergillus fumigatus; assay: Antifungal activity against Aspergillus fumigatus ATCC 204305 at highest concentration measured after 24 to 48 hrs by alamar blue dye based broth microdilution assay; format: functional, organism-based
[26] = tested on: Escherichia coli; assay: Antibacterial activity against Escherichia coli ATCC 25922 CCM 3954 at highest concentration measured after 24 to 48 hrs by alamar blue dye based broth microdilution assay; format: functional, organism-based
[27] = Cytotoxicity against human HepG2 cells assessed as cell viability at 30 uM after 48 hrs by CellTiter 96 aqueous one solution assay relative to control; format: cell-based; conditions: read-out: Activity
How it was run: (§4)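 HepG2 (DMEM, 10% FBS, 1 mM pyruvate) or A431 (DMEM, 10% FBS) seeded 10,000 cells/well, 24 h at 37 °C, 5% CO2, then 30 µM compound for 48 h. MTS reagent 60 min, absorbance 490 nm, background subtracted; 0.1% DMSO vehicle = 100%, 10% SDS = 0% viability.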

[28] = Cytotoxicity against human A431 cells assessed as cell viability at 30 uM after 48 hrs by CellTiter 96 aqueous one solution assay relative to control; format: cell-based, A-431; conditions: read-out: Activity; how it was run: as §4
[29] = tested on: Mycobacterium kansasii; assay: Antimycobacterial activity against Mycobacterium kansasii CNCTC My 235/80 after 7 days; format: functional; conditions: CNCTC My 235/80, 168 h; how it was run: as §2
[30] = tested on: Candida albicans; assay: Antifungal activity against Candida albicans ATCC 24433 CCM 8320 at highest concentration measured after 24 to 48 hrs by alamar blue dye based broth microdilution assay; format: functional, organism-based

Row | SMILES | Activity [1] | Activity [2] | Activity [3] | Activity [4] | Activity [5] | MIC99 [6] | MIC99 [7] | MIC99 [8] | MIC99 [9] | Activity [10] | Activity [11] | Activity [12] | MIC99 [13] | IC50 [14] | MIC99 [15] | Activity [16] | MIC99 [17] | Activity [18] | MIC99 [19] | Activity [20] | also measured
1 | O=[N+]([O-])c1cc(CSc2nnc(-c3ccc(Cl)cc3)n2Cc2ccccc2)cc([N+](=O)[O-])c1 | inactive | inactive | inactive | inactive | inactive | 4 µM (≈ 1.93 µg/mL) | 8 µM (≈ 3.86 µg/mL) | 8 µM (≈ 3.86 µg/mL) | 4 µM (≈ 1.93 µg/mL) | inactive | inactive | inactive | 8 µM (≈ 3.86 µg/mL) | > 30 µM | 8 µM (≈ 3.86 µg/mL) | inactive | 250 µM (≈ 120 µg/mL) | inactive | 250 µM (≈ 120 µg/mL) | inactive | Activity [21]: inactive; IC50 [22]: > 30 µM; MIC99 [23]: 8 µM (≈ 3.86 µg/mL); Activity [24]: inactive; Activity [25]: inactive; Activity [26]: inactive; viability at 48 h, 30 µM [27]: 104%; viability at 48 h, 30 µM [28]: 73%; MIC99 [29]: 4 µM (≈ 1.93 µg/mL); Activity [30]: inactive
2 | O=[N+]([O-])c1cc(CSc2nnc(-c3ccccc3)n2-c2ccc(Cl)c(Cl)c2)cc([N+](=O)[O-])c1 | inactive | inactive | inactive | inactive | inactive | 2 µM (≈ 1 µg/mL) | 0.5 µM (≈ 0.251 µg/mL) | 2 µM (≈ 1 µg/mL) | 1 µM (≈ 0.502 µg/mL) | inactive | inactive | inactive | 2 µM (≈ 1 µg/mL) | > 30 µM | 1 µM (≈ 0.502 µg/mL) | inactive | 125 µM (≈ 62.8 µg/mL) | inactive | 125 µM (≈ 62.8 µg/mL) | inactive | Activity [21]: inactive; IC50 [22]: > 30 µM; MIC99 [23]: 1 µM (≈ 0.502 µg/mL); Activity [24]: inactive; Activity [25]: inactive; Activity [26]: inactive; viability at 48 h, 30 µM [27]: 134%; viability at 48 h, 30 µM [28]: 136%; MIC99 [29]: 0.5 µM (≈ 0.251 µg/mL); Activity [30]: inactive
3 | Cn1c(SCc2ccc(Br)cc2)nnc1-c1cc([N+](=O)[O-])cc([N+](=O)[O-])c1 | inactive | inactive | inactive | inactive | inactive | 0.5 µM (≈ 0.225 µg/mL) | 0.25 µM (≈ 0.113 µg/mL) | 1 µM (≈ 0.45 µg/mL) | 0.25 µM (≈ 0.113 µg/mL) | inactive | inactive | inactive | 1 µM (≈ 0.45 µg/mL) | > 30 µM | 0.5 µM (≈ 0.225 µg/mL) | inactive | 8 µM (≈ 3.6 µg/mL) | inactive | 8 µM (≈ 3.6 µg/mL) | inactive | Activity [21]: inactive; IC50 [22]: > 30 µM; MIC99 [23]: 0.5 µM (≈ 0.225 µg/mL); Activity [24]: inactive; Activity [25]: inactive; Activity [26]: inactive; viability at 48 h, 30 µM [27]: 152%; viability at 48 h, 30 µM [28]: 137%; MIC99 [29]: 0.5 µM (≈ 0.225 µg/mL); Activity [30]: inactive
